Published values from different studies.
Each line is one published result; the experiments were not run side by side.
ATXN3: Ataxin-3 (ATXN3, Homo sapiens, UniProt P54252)
PIK3C3: Phosphatidylinositol 3-kinase catalytic subunit type 3 (PIK3C3, Homo sapiens, UniProt Q8NEB9)
ADRA2C: Alpha-2C adrenergic receptor (ADRA2C, Homo sapiens, UniProt P18825)

| SMILES | target | assay | conditions | inhibition [%] |
| --- | --- | --- | --- | --- |
| CN(C)C(=O)COC(=O)Cc1ccc(OC(=O)c2ccc(NC(=N)N)cc2)cc1 | ATXN3 | enzyme activity, inhibitor | 10 µM | 3 |
| C#Cc1n[nH]c2c(-c3cn([C@@H](C)c4ccccn4)c(=O)[nH]c3=O)cc(F)cc12 | PIK3C3 | enzyme activity, inhibitor | 0.1 µM | 8.6 |
| Cn1cc(-c2cccc(N3CCc4c(sc5c4CC(C)(C)C5)C3=O)c2CO)cc(Nc2ccncn2)c1=O | PIK3C3 | enzyme activity, inhibitor | 1 µM | 0 |
| COCc1c(-c2cc3cc(C)cc(OC)c3s2)c2c(N)ncnn2c1CN1CCNC(=O)C1 | ADRA2C | ligand displacement, radioligand | 10 µM | 31 |
| C#Cc1n[nH]c2c(-c3cn([C@@H](C)c4ccccc4)c(=O)[nH]c3=O)cc(F)cc12 | Phosphatidylinositol 4-phosphate 3-kinase C2 domain-containing subunit alpha (PIK3C2A, Homo sapiens, UniProt O00443) | enzyme activity, inhibitor | 0.1 µM | 11.7 |
| c1ccc(C(NCCNC(c2ccccc2)c2ccccc2)c2ccccc2)cc1 | Apelin receptor (APLNR, Homo sapiens, UniProt P35414) | cell-free assay | 10 µM | 46 |
| CN(CCN1CCC(OC(=O)Nc2ccccc2-c2ccccc2)CC1)C(=O)c1ccc(CN2CCC(C(N)=O)CC2)cc1 | Nociceptin receptor (OPRL1, Homo sapiens, UniProt P41146) | ligand displacement, radioligand | 1 µM | 0 |
| CCN(CC)CCCC[C@H](NC(=O)[C@H](CC(C)C)NC(=O)[C@H](C)NC(=O)[C@H](Cc1ccccc1)NC(=O)c1ccc(C(C)(C)C)cc1)C(=O)N[C@@H](CO)C(=O)OC | 5-hydroxytryptamine receptor 1A (HTR1A, Homo sapiens, UniProt P08908) | ligand displacement, radioligand | 10 µM | 19 |
| CCOC(=O)c1ccc(OC(=O)CCCCCNC(=N)N)cc1 | ATXN3 | enzyme activity, inhibitor | 10 µM | 3 |
| Cn1cc(-c2cc(F)cc(N3CCn4c(cc5c4CCCC5)C3=O)c2CO)cc(Nc2ccc(N3CCN(C4COC4)CC3)cn2)c1=O | Serine/threonine-protein kinase PAK 3 (PAK3, Homo sapiens, UniProt O75914) | enzyme activity, inhibitor | 0.1 µM | 16 |
| COc1cc(Nc2ncc(F)c(Nc3ccc4c(n3)NC(=O)C(C)(C)O4)n2)cc(OC)c1OC | Eukaryotic translation initiation factor 2-alpha kinase 1 (EIF2AK1, Homo sapiens, UniProt Q9BQI3) | binding, competition with immobilised ligand | 10 µM | 38 |
| O=C(Nc1cccnn1)N1CCN([C@@H]2CCOc3cc(C(F)(F)F)ccc32)CC1 | ADRA2C | cell-free assay | 20 µM | 23 |
| C[C@@H]1CCCN1CCCCOc1ccc2occc(=O)c2c1 | Bile salt-activated lipase (Homo sapiens, UniProt P19835) | enzyme activity, inhibitor, fluorescence | 10 µM | 6 |
